From ChEMBL document CHEMBL3525975, “Acetylenic linkers in lead compounds: a study of the stability of the propargyl-linked antifolates” (Drug Metab Dispos, 2012)
≈ marks a conversion by molar mass, not a printed value.

Tests used:
[1] = Kinetic solubility of the compound; assay type: physicochemical; conditions: read-out: Kinetic_solubility
In short: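 20 or 40 mM DMSO stocks diluted into filtered water with or without 200 μg/ml methylcellulose. Centrifuged, held 30 min at room temperature, then reversed-phase HPLC (50% ACN / 50 mM potassium phosphate pH 7.0, isocratic). Solubility taken as the highest concentration where absorbance stays linear with log concentration.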

[2] = target: Dihydrofolate reductase (Staphylococcus aureus, UniProt P0A017); experiment: Inhibition of Staphylococcus aureus DHFR assessed as reduction in rate of NADPH consumption
In short: (§1)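 DHFR activity followed as NADPH consumption at 340 nm over 5 min. Pure enzyme at limiting concentration, 100 μM NADPH, 1 mM dihydrofolate. Buffer: 50 mM KCl, 10 mM 2-mercaptoethanol, 0.5 mM EDTA, 1 mg/ml BSA. Run in triplicate.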

[3] = Stability in pH 7.4 simulated intestinal fluid at 5 ug/ml after 24 hrs at 37 degC by reverse phase HPLC method; assay type: ADME; conditions: simulated gi fluid, pH 7.4, 24 h
In short: (§2)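 Compounds incubated 24 h at 37°C in the stated fluid containing 200 μg/ml HPMC. Samples taken before and after incubation, quenched with equal volume ice-cold ACN, centrifuged and the supernatant run on reversed-phase HPLC. Stability = AUC after / AUC before incubation.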

[4] = Drug metabolism in mouse liver microsomes assessed as 3-(4-(2,4-diamino-6-methylpyrimidin-5-yl)but-3-yn-2-yl)-5-(pyridin-4-yl)phenol formation at 10 ug/ml by LC-MS/MS method; assay type: ADME
In short: (§3)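 Compound at 10 μg/ml incubated 2 h with mouse liver microsomes (0.5 mg/ml protein, 37°C) in 0.1 M potassium phosphate pH 7.4 with 200 μg/ml HPMC and an NADPH-regenerating system. Controls were DMSO alone and reactions quenched with ACN immediately after adding microsomes. Reactions were stopped with equal volume ice-cold ACN, centrifuged, solid-phase purified and analysed by LC-MS/MS. Metabolite share = metabolite AUC / total metabolite AUC in the same injection.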

[5] = Drug metabolism in mouse liver microsomes assessed as 4-(3-(4-(2,4-diamino-6-methylpyrimidin-5-yl)but-3-yn-2-yl)-5-methoxyphenyl)pyridine 1-oxide at 10 ug/ml by LC-MS/MS method; assay type: ADME; in short: as §3
[6] = Stability in mouse liver microsomes assessed as parent compound remaining at 5 ug/ml after 1 hr at 37 degC by reverse phase HPLC method; assay type: ADME; conditions: read-out: Stability
In short: (§4)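 Mouse liver microsomes (0.5 mg/ml) in 0.1 M potassium phosphate pH 7.4 with 200 μg/ml HPMC, 37°C. NADPH-regenerating system: 1.3 mM NADP+, 3.3 mM glucose 6-phosphate, 0.5 U/ml G6P dehydrogenase, 3.3 mM MgCl2. Final compound concentration 5 μg/ml; start by adding microsomes. Controls: DMSO, and compound without microsomes. Quench with ice-cold ACN, solid-phase cleanup, reversed-phase HPLC. Result is percent parent remaining vs pre-incubation. Half-life from the single time point, assuming first-order kinetics.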

[7] = Half life in mouse liver microsomes at 5 ug/ml at 37 degC by reverse phase HPLC method; assay type: ADME; in short: as §4
[8] = Drug metabolism in mouse liver microsomes assessed as demethylation at 5 ug/ml after 1 hr at 37 degC by reverse phase HPLC method; assay type: ADME
[9] = Stability in pH 1.2 simulated gastric fluid at 5 ug/ml after 24 hrs at 37 degC by reverse phase HPLC method; assay type: ADME; conditions: simulated gi fluid, pH 1.2, 24 h; in short: as §2
[10] = Stability in water at 5 ug/ml after 24 hrs at 37 degC by reverse phase HPLC method; assay type: physicochemical; conditions: buffer; in short: as §2
[11] = Drug metabolism in mouse liver microsomes assessed as 4-(3-(4-(2,4-diamino-6-ethylpyrimidin-5-yl)but-3-yn-2-yl)-5-methoxyphenyl)pyridine 1-oxide formation at 10 ug/ml by LC-MS/MS method; assay type: ADME; in short: as §3
[12] = Drug metabolism in mouse liver microsomes assessed as 3-(4-(2,4-diamino-6-ethylpyrimidin-5-yl)but-3-yn-2-yl)-5-(pyridin-4-yl)phenol formation at 10 ug/ml by LC-MS/MS method; assay type: ADME; in short: as §3
[13] = Drug metabolism in mouse liver microsomes assessed as 4-(3-(3-(2,4-diamino-6-ethylpyrimidin-5-yl)prop-2-ynyl)-4-methoxyphenyl)pyridine 1-oxide formation at 10 ug/ml by LC-MS/MS method; assay type: ADME; in short: as §3
[14] = Drug metabolism in mouse liver microsomes assessed as 2-(3-(2,4-diamino-6-ethylpyrimidin-5-yl)prop-2-ynyl)-4-(pyridin-4-yl)phenol formation at 10 ug/ml by LC-MS/MS method; assay type: ADME; in short: as §3
[15] = test system: Liver; experiment: Drug level in mouse liver microsomes treated with 10 ug/ml 5-(3-(3-methoxy-5-(pyridin-4-yl)phenyl)but-1-ynyl)-6-methylpyrimidine-2,4-diamine by LC-MS/MS method; assay type: ADME; in short: as §3
[16] = test system: Liver; experiment: Drug level in mouse liver microsomes treated with 10 ug/ml 6-ethyl-5-(3-(3-methoxy-5-(pyridin-4-yl)phenyl)prop-1-ynyl)pyrimidine-2,4-diamine by LC-MS/MS method; assay type: ADME; in short: as §3
[17] = test system: Liver; experiment: Drug level in mouse liver microsomes treated with 10 ug/ml 6-ethyl-5-(3-(3-methoxy-5-(pyridin-4-yl)phenyl)but-1-ynyl)pyrimidine-2,4-diamine by LC-MS/MS method; assay type: ADME; in short: as §3
[18] = test system: Liver; experiment: Drug level in mouse liver microsomes treated with 10 ug/ml 6-ethyl-5-(3-(2-methoxy-5-(pyridin-4-yl)phenyl)prop-1-ynyl)pyrimidine-2,4-diamine by LC-MS/MS method; assay type: ADME; in short: as §3
[19] = Drug metabolism in mouse liver microsomes assessed as 4-(3-(4-(2,4-diamino-6-ethylpyrimidin-5-yl)but-3-yn-2-yl)-4-methoxyphenyl)pyridine 1-oxide formation at 10 ug/ml by LC-MS/MS method; assay type: ADME; in short: as §3
[20] = Drug metabolism in mouse liver microsomes assessed as 2-(4-(2,4-diamino-6-ethylpyrimidin-5-yl)but-3-yn-2-yl)-4-(pyridin-4-yl)phenol formation at 10 ug/ml by LC-MS/MS method; assay type: ADME; in short: as §3
[21] = test system: Liver; experiment: Drug level in mouse liver microsomes treated with 10 ug/ml 6-ethyl-5-(3-(2-methoxy-5-(pyridin-4-yl)phenyl)but-1-ynyl)pyrimidine-2,4-diamine by LC-MS/MS method; assay type: ADME; in short: as §3
[22] = test system: Staphylococcus aureus; experiment: Antimicrobial activity against Staphylococcus aureus; assay type: functional
[23] = Inhibition of Candida glabrata DHFR; set-up: species or system Nakaseomyces glabratus; in short: as §1

Sequence of Dihydrofolate reductase (P0A017 whole entry): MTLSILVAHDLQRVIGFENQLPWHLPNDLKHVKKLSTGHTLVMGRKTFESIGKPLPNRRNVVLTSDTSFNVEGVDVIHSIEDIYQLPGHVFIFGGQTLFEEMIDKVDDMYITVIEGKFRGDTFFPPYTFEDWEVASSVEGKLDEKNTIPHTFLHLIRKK

## COc1cc(C(C)C#Cc2c(C)nc(N)nc2N)cc(N2CCOCC2)c1 (configuration not stated)
[1]
  solubility kinetic: > 80 µg/mL

## CCc1nc(N)nc(N)c1C#CC(C)c1cc(OC)cc(N2CCOCC2)c1 (configuration not stated)
[2]
  IC50: 26 nM
[1]
  solubility kinetic: > 80 µg/mL

## COc1cc(-c2ccncc2)cc(C(C)C#Cc2c(C)nc(N)nc2N)c1 (configuration not stated)
[3]
  Stability: Stable
[4]
  Drug metabolism: metabolite_detected
[5]
  Drug metabolism: metabolite_detected
[6]
  remaining at 1 h, 5 ug/ml: 33.7%
[7]
  half-life at 5 ug/ml: 38 min
[8]
  Drug metabolism: 15.9%
[9]
  Stability: Stable
[10]
  Stability: Stable

## CCc1nc(N)nc(N)c1C#CC(C)c1cc(OC)cc(-c2ccncc2)c1 (configuration not stated)
[3]
  Stability: Stable
[11]
  Drug metabolism: metabolite_detected
[12]
  Drug metabolism: metabolite_detected
[6]
  remaining at 1 h, 5 ug/ml: 29.2%
[7]
  half-life at 5 ug/ml: 34 min
[8]
  Drug metabolism: 28%
[9]
  Stability: Stable
[10]
  Stability: Stable

## CCc1nc(N)nc(N)c1C#CCc1cc(OC)cc(-c2ccncc2)c1
[3]
  Stability: Stable
[6]
  remaining at 1 h, 5 ug/ml: 0%
[7]
  half-life at 5 ug/ml: < 10 min
[8]
  Drug metabolism: 6.3%
[9]
  Stability: Stable
[10]
  Stability: Stable

## CCc1nc(N)nc(N)c1C#CCc1cc(-c2ccncc2)ccc1OC
[3]
  Stability: Stable
[13]
  Drug metabolism: metabolite_detected
[14]
  Drug metabolism: metabolite_detected
[6]
  remaining at 1 h, 5 ug/ml: 26.5%
[7]
  half-life at 5 ug/ml: 31 min
[8]
  Drug metabolism: 19.7%
[9]
  Stability: Stable
[10]
  Stability: Stable

## Cc1nc(N)nc(N)c1C#CC(C)c1cc(O)cc(-c2ccncc2)c1 (configuration not stated)
[15]
  Drug metabolism: metabolite_detected

## CCc1nc(N)nc(N)c1C#CCc1cc(OC)cc(-c2cc[n+]([O-])cc2)c1
[16]
  Drug metabolism: metabolite_detected

## CCc1nc(N)nc(N)c1C#CCc1cc(O)cc(-c2ccncc2)c1
[16]
  Drug metabolism: metabolite_detected

## CCc1nc(N)nc(N)c1C#CC(C)c1cc(OC)cc(-c2cc[n+]([O-])cc2)c1 (configuration not stated)
[17]
  Drug metabolism: metabolite_detected

## CCc1nc(N)nc(N)c1C#CCc1cc(-c2ccncc2)ccc1O
[18]
  Drug metabolism: metabolite_detected

## CCc1nc(N)nc(N)c1C#CC(C)c1cc(O)cc(-c2ccncc2)c1 (configuration not stated)
[17]
  Drug metabolism: metabolite_detected

## CCc1nc(N)nc(N)c1C#CC(C)c1cc(-c2ccncc2)ccc1OC (configuration not stated)
[19]
  Drug metabolism: metabolite_detected
[20]
  Drug metabolism: metabolite_detected
[7]
  half-life at 5 ug/ml: 65 min

## CCc1nc(N)nc(N)c1C#CC(C)c1cc(-c2cc[n+]([O-])cc2)ccc1OC (configuration not stated)
[21]
  Drug metabolism: metabolite_detected
[2]
  IC50: 45 nM

## COc1cc(C(C)C#Cc2c(C)nc(N)nc2N)cc(N2CCNCC2)c1 (configuration not stated)
[2]
  IC50: 130 nM
[22]
  MIC: 91.5 µg/mL (≈ 250 µM)
[1]
  solubility kinetic: 60 µg/mL (≈ 164 µM)

## COc1cc(-c2cc[n+]([O-])cc2)cc(C(C)C#Cc2c(C)nc(N)nc2N)c1 (configuration not stated)
[15]
  Drug metabolism: metabolite_detected

## COc1cc(-c2ccccc2)cc(C(C)C#Cc2c(C)nc(N)nc2N)c1 (configuration not stated)
[2]
  IC50: 61 nM
[22]
  MIC: 0.72 µg/mL (≈ 2.01 µM)
[1]
  solubility kinetic: 20 µg/mL (≈ 55.8 µM)

## COc1cc(-c2cc(C)cc(C)c2)cc(C(C)C#Cc2c(C)nc(N)nc2N)c1 (configuration not stated)
[23]
  IC50: 0.5 nM
